By IC50 is commonly meant the concentration needed to halve the response being measured. A higher IC50 goes with a need for much substance.

Drawing on ChEMBL document CHEMBL1130262, “Peptidomimetic inhibitors of the human cytomegalovirus protease” (J Med Chem, 1997), this text covers IC50 for twelve molecules.

One test has as its target T1, Neutrophil elastase (Homo sapiens, UniProt P08246).
T1 sequence (P08246 whole entry): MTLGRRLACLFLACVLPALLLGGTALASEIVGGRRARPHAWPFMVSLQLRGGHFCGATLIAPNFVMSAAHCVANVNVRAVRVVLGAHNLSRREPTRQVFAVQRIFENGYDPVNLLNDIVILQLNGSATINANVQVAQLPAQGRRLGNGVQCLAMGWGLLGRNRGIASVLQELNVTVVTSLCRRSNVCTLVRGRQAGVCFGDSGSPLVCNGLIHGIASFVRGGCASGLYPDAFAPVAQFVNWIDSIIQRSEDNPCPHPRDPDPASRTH
In words: Binding affinity for human leukocyte elastase(HLE) serine protease. In short, it runs like this: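 Human leukocyte elastase at 8 nM with 133 μM Succ-AAV-pNA. Inhibitor at 300–0.06 μM, preincubated with enzyme 1 h at 30 °C. Substrate hydrolysis run to ~30% conversion and read by absorbance.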

Another test has as its target Chymotrypsinogen A (Bos taurus, UniProt P00766). In words: Activity against serine protease bovine pancreatic Alpha-Chymotrypsinogen (BPC). The method in brief: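 Colorimetric assay with bovine pancreatic α-chymotrypsin ([…], as printed) and 100 μM Succ-AAPF-pNA. Inhibitor at 300–0.06 μM, preincubated with enzyme 1 h at 30 °C. Substrate then added and hydrolysis run to ~30% conversion, read as pNA absorbance.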

The target in a further test is Cathepsin B (Homo sapiens, UniProt P07858). Kind of test: Activity against serine protease human liver Cathepsin B (cat-B ). The method in brief: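 Human liver cathepsin B, 5 nM, with the stock enzyme activated in 20 mM TCEP before use. Inhibitor at 300–0.06 μM, preincubated 1 h at 30 °C. Then 30 μM Z-FR-pNA added, hydrolysis to ~30% conversion, pNA absorbance read.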

A value given as a limit tells only on which side of the number the result lay.

Turning to `CN(C)C(=O)C[C@H](NC(=O)[C@@H](NC(=O)CC(C)(C)C)C(C)(C)C)C(=O)N[C@H]1CN(OCc2ccccc2)C1=O`, the IC50 at Neutrophil elastase was above 300 µM; on Chymotrypsinogen A it was above 75 µM; against Cathepsin B it was above 300 µM.
As for `CC(NC(=O)[C@H](CC(=O)N(C)C)NC(=O)[C@@H](NC(=O)CC(C)(C)C)C(C)(C)C)C(=O)c1nc2ccccc2o1` (stereo partly specified), the results for the IC50 at Neutrophil elastase, on Chymotrypsinogen A and at Cathepsin B were 183 µM, above 300 µM and above 300 µM, respectively.
Take `CC(NC(=O)[C@H](CC(=O)N(C)C)NC(=O)[C@@H](NC(=O)CC(C)(C)C)C(C)(C)C)C(=O)c1nc2ncccc2o1` (stereo partly specified): the IC50 is above 300 µM on Neutrophil elastase, above 300 µM against Chymotrypsinogen A and 59 µM at Cathepsin B.
`Cc1cccc2oc(C(=O)C(C)NC(=O)[C@H](CC(=O)N(C)C)NC(=O)[C@@H](NC(=O)CC(C)(C)C)C(C)(C)C)nc12` (stereo partly specified): the IC50 at Neutrophil elastase, against Chymotrypsinogen A and on Cathepsin B was above 300 µM throughout.
With `CC(NC(=O)[C@H](CC(=O)N(C)C)NC(=O)[C@@H](NC(=O)CC(C)(C)C)C(C)(C)C)C(=O)c1nc2ccccc2s1` (stereo partly specified), the IC50 on Neutrophil elastase is above 300 µM; against Chymotrypsinogen A it was above 300 µM; on Cathepsin B, 19 µM.
With `Cc1ccc2oc(C(=O)C(C)NC(=O)[C@H](CC(=O)N(C)C)NC(=O)[C@@H](NC(=O)CC(C)(C)C)C(C)(C)C)nc2c1` (stereo partly specified), the IC50 on Neutrophil elastase, against Chymotrypsinogen A and against Cathepsin B was above 300 µM in each case.
Consider `Cc1cccc2nc(C(=O)C(C)NC(=O)[C@H](CC(=O)N(C)C)NC(=O)[C@@H](NC(=O)CC(C)(C)C)C(C)(C)C)oc12` (stereo partly specified), for which the IC50 at Neutrophil elastase, at Chymotrypsinogen A and against Cathepsin B was above 300 µM throughout.
Regarding `CC(NC(=O)[C@H](CC(=O)N(C)C)NC(=O)[C@@H](NC(=O)CC(C)(C)C)C(C)(C)C)C(=O)C(F)(F)C(F)(F)F` (stereo partly specified), the IC50 at Neutrophil elastase is above 300 µM; against Chymotrypsinogen A, 14 µM; on Cathepsin B it was above 300 µM.
With `C[C@H](NC(=O)[C@H](CC(=O)N(C)C)NC(=O)[C@@H](NC(=O)CC(C)(C)C)C(C)(C)C)C(=O)C(F)(F)F`, the IC50 at Neutrophil elastase, on Chymotrypsinogen A and against Cathepsin B was above 300 µM in each case.
As for `C[C@H](NC(=O)[C@H](CC(=O)N(C)C)NC(=O)[C@@H](NC(=O)CC(C)(C)C)C(C)(C)C)C(=O)C(F)(F)C(=O)NCc1ccccc1`, the IC50 on Neutrophil elastase, against Chymotrypsinogen A and on Cathepsin B was above 300 µM each time.
With `CC(NC(=O)[C@H](CC(=O)N(C)C)NC(=O)[C@@H](NC(=O)CC(C)(C)C)C(C)(C)C)C(=O)C(=O)NCc1ccccc1` (stereo partly specified), the IC50 on Neutrophil elastase, against Chymotrypsinogen A and against Cathepsin B was above 300 µM in each case.
As for `Cc1ccc2nc(C(=O)C(C)NC(=O)[C@H](CC(=O)N(C)C)NC(=O)[C@@H](NC(=O)CC(C)(C)C)C(C)(C)C)oc2c1` (stereo partly specified), the IC50 on Neutrophil elastase was above 300 µM; against Chymotrypsinogen A, above 300 µM; against Cathepsin B it was 225 µM.
